In general, Ki refers to the dissociation constant of the complex between target and ligand, obtained from inhibition or displacement. The low end stands for higher affinity, the high end for lower affinity.

Experiment [1] can be described thus: Selectivity measured as log[1/Ki(Lactobacillus casei DHFR)]-log[1/Ki(chicken liver DHFR)]. The gist of the method: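 Selectivity index calculated as log(1/Ki) for L. casei DHFR minus log(1/Ki) for chicken liver DHFR. Both Ki values came from stopped-flow 340 nm NADPH-oxidation assays, with jackknife estimation.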
The target of experiment [2] is Dihydrofolate reductase (Lactobacillus casei, UniProt P00381). Briefly: Inhibition of Dihydrofolate reductase from Lactobacillus casei. On the set-up: species or system Lacticaseibacillus casei. The gist of the method:
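L. casei DHFR, from lyophilized powder, dissolved to about 0.5 unit/mL in 0.05 M Tris pH 7.20 with 50 mM mercaptoethanol and stored at −20 °C. Dihydrofolate and NADPH solutions kept at 0 °C. Inhibitors in DMSO, final ≤0.5%. Stopped-flow spectrophotometry at 340 nm followed NADPH oxidation and dihydrofolate reduction. Ki with 95% confidence limits by jackknife.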

Experiment [3] deals with T1, Dihydrofolate reductase (Gallus gallus, UniProt P00378).
T1 sequence (P00378 whole entry): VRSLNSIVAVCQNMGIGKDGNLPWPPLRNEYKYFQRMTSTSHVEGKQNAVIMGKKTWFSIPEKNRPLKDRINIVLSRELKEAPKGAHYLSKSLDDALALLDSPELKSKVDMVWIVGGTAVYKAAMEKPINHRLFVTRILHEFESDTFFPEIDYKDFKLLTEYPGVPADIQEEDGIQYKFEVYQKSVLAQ
In words: Inhibition of chicken liver Dihydrofolate reductase (dihydrofolate reductase). In short, it runs like this: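 Chicken liver DHFR vial (0.19 unit/mL) dissolved in 24 mL of 200 μM NADPH. Inhibitors in DMSO, final ≤0.5%. Activity with and without inhibitor read at 340 nm by stopped-flow spectrophotometry as NADPH is oxidized and dihydrofolate reduced.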

Chain of Dihydrofolate reductase (Lactobacillus casei, UniProt P00381) (P00381 whole entry): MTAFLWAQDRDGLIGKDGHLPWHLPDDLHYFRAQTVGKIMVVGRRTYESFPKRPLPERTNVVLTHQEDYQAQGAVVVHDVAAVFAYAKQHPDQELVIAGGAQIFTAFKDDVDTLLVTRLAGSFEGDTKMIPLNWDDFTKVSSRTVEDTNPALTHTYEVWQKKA

On to `Cc1ccccc1Cc1cnc(N)nc1N`, for which the Selectivity index in experiment [1] came to 0.49. The same molecule had an inhibitory constant (Ki) at Dihydrofolate reductase [2] of 9.55 µM.

With `C=CCOc1ccccc1Cc1cnc(N)nc1N`, the Ki is 21.4 µM on Dihydrofolate reductase [3] and 13.5 µM at Dihydrofolate reductase [2]. Further, the Selectivity index in experiment [1] was 0.2.

The molecule `COc1cccc(Cc2cnc(N)nc2N)c1` gave a Selectivity index in experiment [1] of 1.48.

Consider `Nc1ncc(Cc2ccccc2Br)c(N)n1`, for which the Ki at Dihydrofolate reductase [3] is 12.3 µM; on Dihydrofolate reductase [2], 10 µM. In experiment [1], the Selectivity index worked out at 0.09.

Regarding `CCOc1ccccc1Cc1cnc(N)nc1N`, the Selectivity index in experiment [1] stood at 0.09. The molecule further had a Ki on Dihydrofolate reductase [2] of 20 µM.

With `Nc1ncc(Cc2ccccc2F)c(N)n1`, the Ki on Dihydrofolate reductase [3] was 43.7 µM; on Dihydrofolate reductase [2], 9.55 µM. For the same molecule, the Selectivity index in experiment [1] is 0.66.

`COc1ccccc1Cc1cnc(N)nc1N`: the Ki was 28.8 µM at Dihydrofolate reductase [3] and 10 µM on Dihydrofolate reductase [2]. The molecule further showed a Selectivity index in experiment [1] of 0.46.

For the molecule `CS(=O)(=O)Oc1ccccc1Cc1cnc(N)nc1N`, the Ki on Dihydrofolate reductase [3] was 22.9 µM; on Dihydrofolate reductase [2], 85.1 µM. The molecule also gave a Selectivity index in experiment [1] of -0.57.

For `CCCCCCOc1ccccc1Cc1cnc(N)nc1N`, the Ki is 7.94 µM on Dihydrofolate reductase [3] and 100 µM at Dihydrofolate reductase [2]. The Selectivity index in experiment [1] is -1.1.

As for `Nc1ncc(Cc2ccccc2Cl)c(N)n1`, the results for the Ki on Dihydrofolate reductase [3] and on Dihydrofolate reductase [2] were 17.4 µM and 9.55 µM, respectively. Moreover, in experiment [1], the Selectivity index stood at 0.26.

Regarding `NC(=O)COc1ccccc1Cc1cnc(N)nc1N`, the figures for the Ki on Dihydrofolate reductase [3] and on Dihydrofolate reductase [2] were 33.9 µM and 79.4 µM, respectively. Further, in experiment [1], the Selectivity index was -0.37.

Consider `COCc1ccccc1Cc1cnc(N)nc1N`, for which the Ki on Dihydrofolate reductase [3] is 39.8 µM; at Dihydrofolate reductase [2], 28.2 µM. This molecule also showed a Selectivity index in experiment [1] of 0.15.

Consider `Nc1ncc(Cc2ccccc2O)c(N)n1`, for which the results for the Ki at Dihydrofolate reductase [3] and on Dihydrofolate reductase [2] were 89.1 µM and 110 µM, respectively. The same molecule returned a Selectivity index in experiment [1] of -0.09.

In turn, `Nc1ncc(Cc2ccccc2)c(N)n1` showed a Selectivity index in experiment [1] of 0.49.

For `Nc1ncc(Cc2ccccc2I)c(N)n1`, the Ki is 8.71 µM at Dihydrofolate reductase [3] and 11.5 µM on Dihydrofolate reductase [2]. In addition, in experiment [1], the Selectivity index is -0.12.

`CCCCOc1ccccc1Cc1cnc(N)nc1N` showed a Selectivity index in experiment [1] of -0.61. The molecule also showed a Ki at Dihydrofolate reductase [2] of 35.5 µM.

With `Nc1ncc(Cc2ccccc2OCc2ccccc2)c(N)n1`, the Ki at Dihydrofolate reductase [3] was 9.12 µM; on Dihydrofolate reductase [2] it was 18.2 µM. This molecule came in with a Selectivity index in experiment [1] of -0.3.

(Values after ChEMBL document CHEMBL1131154, “Quantitative structure-activity relationships of 2, 4-diamino-5-(2-X-benzyl)pyrimidines versus bacterial and avian dihydrofolate reductase” (J Med Chem, 1998).)
